Activity calls are given as the source filed them. The rule behind the calls is not given here.
Legend:
[1] = biological target: T1, Ketohexokinase (Homo sapiens) (UniProt P50053); experiment: Inhibition of recombinant full length human His-tagged KHK expressed in Escherichia coli BL21(DE3) using at 240 uM by 1D NMR-STD spectroscopic method
T1 sequence (whole entry): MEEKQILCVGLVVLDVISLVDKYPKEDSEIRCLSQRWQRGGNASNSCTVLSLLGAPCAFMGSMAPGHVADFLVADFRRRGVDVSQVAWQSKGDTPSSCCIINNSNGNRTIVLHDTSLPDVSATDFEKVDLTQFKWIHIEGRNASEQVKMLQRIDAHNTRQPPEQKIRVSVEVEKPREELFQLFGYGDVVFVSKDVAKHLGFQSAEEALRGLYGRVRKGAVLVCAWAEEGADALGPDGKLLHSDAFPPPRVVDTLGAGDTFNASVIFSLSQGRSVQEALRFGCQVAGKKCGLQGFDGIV
Procedure, shortened: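 Full-length His-tagged human KHK (tag retained) at 5 μM in 50 mM Tris-d, 100 mM NaCl, 2 mM TCEP-d, 5% glycerol-d, pH 7.5, 298 K. AMP-PMP at 240 μM served as positive control. Saturation-transfer difference NMR used 512 scans and 3 s Gaussian on/off-resonance saturation. Binding was called from positive difference signals, with ligands assigned against each fragment's 1D 1H reference spectrum.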

Ketohexokinase [2] = biological target: T2, Ketohexokinase (Homo sapiens, UniProt P50053); experiment: Binding affinity to full length recombinant human biotin-labeled KHK by SPR assay
T2 sequence (P50053 whole entry): T1 sequence (whole entry)
Procedure, shortened: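 Full-length biotinylated KHK captured on a streptavidin sensor (7000-8000 RU). Run buffer was 50 mM HEPES pH 7.4, 150 mM NaCl, 0.01% P20, 500 µM TCEP, 3% DMSO at 25 °C. Eleven 2-fold concentrations from 300 µM top, stop-flow with 60 s association and ≥120 s dissociation. Data double-referenced and DMSO-corrected; KD by steady-state affinity fit, n=1.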

Ketohexokinase [3] = biological target: T2, Ketohexokinase; experiment: Inhibition of recombinant human N-terminal His-tagged KHK expressed in Escherichia coli BL21(DE3) using fructose as substrate incubated for 30 mins followed by ATP addition measured for 30 mins by pyruvate kinase-lactate dehydrogenase coupled enzyme assay
Procedure, shortened: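 Thrombin-cleaved (His-tag removed) human or rat KHK at 10 nM, preincubated 30 min at room temperature with compound (11-point series, 2.5% DMSO). Started with 0.2 mM ATP; NADH A340 read kinetically for 30 min. IC50 from nonlinear fit of percent inhibition; mean of replicates.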

[4] = Octanol/water partition coefficient, log D of the compound at pH 7.4 by shake-flask method; assay type: physicochemical
Procedure, shortened: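 LogD measured by shake-flask octanol:water partition at pH 7.4.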

[5] = Apparent clearance in human liver microsomes; assay type: ADME, microsome; conditions: read-out: CLH(app)

Row | Structure (SMILES) | inhibition [1] | Kd (Ketohexokinase [2]) [µM] | IC50 (Ketohexokinase [3]; read-out: IC50) [µM] | logD [4] | microsomal CLint [5] [µL/min/mg] | IC50 (Ketohexokinase [3]; read-out: pIC50 (converted)) [µM]
1 | Oc1nc2ccccc2nc1C(F)(F)F | Active | 44 | 100 | – | – | –
2 | C[C@@]1(O)CCN(c2c(C#N)c(C(F)(F)F)nc3cc[nH]c23)C1 | – | – | 24.2 | 2.1 | < 8 | –
3 | Cc1c[nH]c2ncnc(N3CCC[C@@H](CO)C3)c12 | Active | 20 | 118 | – | – | 120
4 | N#Cc1cc(F)c(N)nc1Cl | Active | 103 | > 500 | – | – | –
5 | CCc1cc2nc(C(F)(F)F)c(C#N)c(N3CCC(C)(O)C3)c2[nH]1 (racemic) | – | – | 1.48 | 2.8 | 103 | –

Reference: ChEMBL document CHEMBL4017511, “Discovery of Fragment-Derived Small Molecules for in Vivo Inhibition of Ketohexokinase (KHK)” (J Med Chem, 2017)
